≈ marks a conversion by molar mass, not a printed value. Bounds are passed on as bounds.

Type in all cases: functional
One experiment relates to Cryptococcus neoformans. As to the kind of experiment: Antifungal activity against Cryptococcus neoformans ATCC 32609 after 72 hrs by micro-broth dilution method. As to conditions: ATCC 32609, 72 h. In a few lines:
(§1)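 NCCLS (M27-A2) broth microdilution in 96-well format. Compounds in DMSO, serially diluted in growth medium, inoculated, incubated at 35 °C, and read at 24 h (C. albicans ATCC76615) or 72 h (Cry. neoformans ATCC32609). MIC80 is the first well with about 80% less growth than the drug-free well. Three independent runs per agent; the mean of replicates is reported.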

The subject of a further experiment is Aspergillus fumigatus. As to the kind of experiment: Antifungal activity against Aspergillus fumigatus by micro-broth dilution method. In a few lines:
(§2)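 Broth microdilution in 96-well plates following the NCCLS method. DMSO solutions of test agents were serially diluted in growth medium, inoculated, and incubated at 35 °C. MIC80 is the first well showing roughly 80% growth reduction versus the drug-free control. C. albicans ATCC76615 and Cry. neoformans ATCC32609 served as quality-control strains. Each test was done three times; the mean of replicates is reported.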

In a further experiment the test system is Nannizzia gypsea. As to the kind of experiment: Antifungal activity against Microsporum gypseum by micro-broth dilution method. The essentials:
as §2

For the next experiment, the system named is Candida parapsilosis. As to the kind of experiment: Antifungal activity against Candida parapsilosis by micro-broth dilution method. As to conditions: Lodderomyces parapsilosis. In a few lines:
as §2

The subject of the next experiment is Candida albicans. Nature of the experiment: Antifungal activity against Candida albicans ATCC 76615 after 24 hrs by micro-broth dilution method. As to conditions: ATCC 76615, 24 h. In a few lines: as §1
Another experiment deals with Candida tropicalis. Nature of the experiment: Antifungal activity against Candida tropicalis by micro-broth dilution method. The essentials: as §2
The next experiment deals with Trichophyton rubrum. Nature of the experiment: Antifungal activity against Trichophyton rubrum by micro-broth dilution method. The essentials: as §2
Another experiment concerns Pichia kudriavzevii. As to the kind of experiment: Antifungal activity against Candida krusei by micro-broth dilution method. In a few lines:
as §2

Turning to `C=CCN(Cc1ccc(CC)cc1)CC(O)(Cn1cncn1)c1ccc(F)cc1F` (stereo unspecified), the MIC80 was 0.25 µg/mL (≈ 0.606 µM) against Cryptococcus neoformans; above 64 µg/mL against Aspergillus fumigatus; 0.0625 µg/mL (≈ 0.152 µM) against Nannizzia gypsea; 1 µg/mL (≈ 2.42 µM) in the experiment on Candida parapsilosis; 0.25 µg/mL (≈ 0.606 µM) in the experiment on Candida albicans; 0.0156 µg/mL (≈ 0.0378 µM) against Candida tropicalis. For the same molecule, the values for the MIC80 in the experiment with Trichophyton rubrum and with Pichia kudriavzevii were 1 µg/mL (≈ 2.42 µM) and 0.25 µg/mL (≈ 0.606 µM), respectively.
`C=CCN(Cc1ccc(C(=O)Oc2ccccc2C(=O)OC)cc1)CC(O)(Cn1cncn1)c1ccc(F)cc1F` (stereo unspecified): the MIC80 with Cryptococcus neoformans was above 64 µg/mL; against Aspergillus fumigatus, above 64 µg/mL; in the experiment on Nannizzia gypsea, 4 µg/mL (≈ 7.11 µM); in the experiment with Candida parapsilosis, 4 µg/mL (≈ 7.11 µM); with Candida albicans it was 0.0625 µg/mL (≈ 0.111 µM); against Candida tropicalis, 16 µg/mL (≈ 28.4 µM). The MIC80 was determined as 64 µg/mL (≈ 114 µM) against Trichophyton rubrum and 16 µg/mL (≈ 28.4 µM) with Pichia kudriavzevii.
In the case of `C=CCN(Cc1ccc(Cl)cc1Cl)CC(O)(Cn1cncn1)c1ccc(F)cc1F` (stereo unspecified), the MIC80 against Cryptococcus neoformans stood at 1 µg/mL (≈ 2.21 µM); in the experiment with Aspergillus fumigatus, 16 µg/mL (≈ 35.3 µM); in the experiment on Nannizzia gypsea, 1 µg/mL (≈ 2.21 µM); against Candida parapsilosis, 0.25 µg/mL (≈ 0.551 µM); in the experiment on Candida albicans, 1 µg/mL (≈ 2.21 µM); in the experiment on Candida tropicalis, 0.25 µg/mL (≈ 0.551 µM). Besides, the MIC80 against Trichophyton rubrum was 1 µg/mL (≈ 2.21 µM); in the experiment on Pichia kudriavzevii it was 0.25 µg/mL (≈ 0.551 µM).
With `C=CCN(Cc1ccc(C(=O)OCCCC)cc1)CC(O)(Cn1cncn1)c1ccc(F)cc1F` (stereo unspecified), the MIC80 in the experiment with Cryptococcus neoformans is 1 µg/mL (≈ 2.06 µM); in the experiment on Aspergillus fumigatus, above 64 µg/mL; in the experiment with Nannizzia gypsea, 1 µg/mL (≈ 2.06 µM); with Candida parapsilosis, 1 µg/mL (≈ 2.06 µM); in the experiment on Candida albicans it was 0.25 µg/mL (≈ 0.516 µM); against Candida tropicalis, 1 µg/mL (≈ 2.06 µM). The MIC80 against Trichophyton rubrum and in the experiment on Pichia kudriavzevii was 1 µg/mL (≈ 2.06 µM) throughout.
For `C=CCN(Cc1ccc(C(=O)Oc2ccc([N+](=O)[O-])cc2)cc1)CC(O)(Cn1cncn1)c1ccc(F)cc1F` (stereo unspecified), the MIC80 with Cryptococcus neoformans is 1 µg/mL (≈ 1.82 µM); in the experiment with Aspergillus fumigatus, above 64 µg/mL; in the experiment on Nannizzia gypsea, 0.25 µg/mL (≈ 0.455 µM); against Candida parapsilosis, 1 µg/mL (≈ 1.82 µM); against Candida albicans, 0.25 µg/mL (≈ 0.455 µM); against Candida tropicalis it was 1 µg/mL (≈ 1.82 µM). Also, the values for the MIC80 against Trichophyton rubrum and with Pichia kudriavzevii were 4 µg/mL (≈ 7.28 µM) and 1 µg/mL (≈ 1.82 µM), respectively.
For the molecule `C=CCN(Cc1cccc(F)c1)CC(O)(Cn1cncn1)c1ccc(F)cc1F` (stereo unspecified), the MIC80 is 0.0625 µg/mL (≈ 0.155 µM) against Cryptococcus neoformans; above 64 µg/mL against Aspergillus fumigatus; 0.0156 µg/mL (≈ 0.0388 µM) against Nannizzia gypsea; 0.0625 µg/mL (≈ 0.155 µM) in the experiment on Candida parapsilosis; 0.0156 µg/mL (≈ 0.0388 µM) against Candida albicans; 0.0625 µg/mL (≈ 0.155 µM) against Candida tropicalis. Also, the MIC80 against Trichophyton rubrum was determined as 0.25 µg/mL (≈ 0.621 µM); in the experiment on Pichia kudriavzevii, 0.0625 µg/mL (≈ 0.155 µM).
For `C=CCN(Cc1ccc(Br)cc1)CC(O)(Cn1cncn1)c1ccc(F)cc1F` (stereo unspecified), the MIC80 against Cryptococcus neoformans stood at 0.25 µg/mL (≈ 0.54 µM); in the experiment on Aspergillus fumigatus, 4 µg/mL (≈ 8.63 µM); against Nannizzia gypsea, 0.0625 µg/mL (≈ 0.135 µM); against Candida parapsilosis it was 0.25 µg/mL (≈ 0.54 µM); in the experiment with Candida albicans, 0.0625 µg/mL (≈ 0.135 µM); in the experiment with Candida tropicalis, 0.25 µg/mL (≈ 0.54 µM). Further, the results for the MIC80 against Trichophyton rubrum and in the experiment with Pichia kudriavzevii were 0.25 µg/mL (≈ 0.54 µM) and 0.0625 µg/mL (≈ 0.135 µM), respectively.
For `C=CCN(Cc1ccc(C(=O)Oc2cccc([N+](=O)[O-])c2)cc1)CC(O)(Cn1cncn1)c1ccc(F)cc1F` (stereo unspecified), the MIC80 is 1 µg/mL (≈ 1.82 µM) against Cryptococcus neoformans; above 64 µg/mL against Aspergillus fumigatus; 1 µg/mL (≈ 1.82 µM) against Nannizzia gypsea; 0.25 µg/mL (≈ 0.455 µM) in the experiment on Candida parapsilosis; 0.25 µg/mL (≈ 0.455 µM) in the experiment with Candida albicans; 0.0625 µg/mL (≈ 0.114 µM) against Candida tropicalis. The MIC80 with Trichophyton rubrum and against Pichia kudriavzevii was 4 µg/mL (≈ 7.28 µM) throughout.
Take `C=CCN(Cc1ccc(C(=O)Oc2ccc(C(=O)OCCC)cc2)cc1)CC(O)(Cn1cncn1)c1ccc(F)cc1F` (stereo unspecified): the MIC80 in the experiment on Cryptococcus neoformans is 4 µg/mL (≈ 6.77 µM); against Aspergillus fumigatus it was above 64 µg/mL; with Nannizzia gypsea it was 1 µg/mL (≈ 1.69 µM); with Candida parapsilosis, 0.25 µg/mL (≈ 0.423 µM); in the experiment with Candida albicans, 1 µg/mL (≈ 1.69 µM); with Candida tropicalis it was 0.25 µg/mL (≈ 0.423 µM). For the same molecule, the MIC80 in the experiment on Trichophyton rubrum turned out to be 1 µg/mL (≈ 1.69 µM); in the experiment on Pichia kudriavzevii it was 4 µg/mL (≈ 6.77 µM).
Take `C=CCN(Cc1ccc(C(=O)OCCCCC)cc1)CC(O)(Cn1cncn1)c1ccc(F)cc1F` (stereo unspecified): the MIC80 in the experiment with Cryptococcus neoformans is 1 µg/mL (≈ 2.01 µM); against Aspergillus fumigatus it was above 64 µg/mL; with Nannizzia gypsea, 1 µg/mL (≈ 2.01 µM); against Candida parapsilosis, 1 µg/mL (≈ 2.01 µM); in the experiment on Candida albicans it was 1 µg/mL (≈ 2.01 µM); in the experiment with Candida tropicalis, 1 µg/mL (≈ 2.01 µM). In addition, the figures for the MIC80 against Trichophyton rubrum and against Pichia kudriavzevii were 0.25 µg/mL (≈ 0.501 µM) and 1 µg/mL (≈ 2.01 µM), respectively.
With `C=CCN(Cc1ccccc1)CC(O)(Cn1cncn1)c1ccc(F)cc1F` (stereo unspecified), the MIC80 against Cryptococcus neoformans was 0.0625 µg/mL (≈ 0.163 µM); against Aspergillus fumigatus it was above 64 µg/mL; against Nannizzia gypsea, 0.0039 µg/mL (≈ 0.0101 µM); with Candida parapsilosis, 0.0625 µg/mL (≈ 0.163 µM); against Candida albicans it was 0.0039 µg/mL (≈ 0.0101 µM); against Candida tropicalis, 0.0625 µg/mL (≈ 0.163 µM). Further, the MIC80 was determined as 0.25 µg/mL (≈ 0.65 µM) with Trichophyton rubrum and 0.0625 µg/mL (≈ 0.163 µM) in the experiment with Pichia kudriavzevii.
In the case of `C=CCN(Cc1cccc(Cl)c1)CC(O)(Cn1cncn1)c1ccc(F)cc1F` (stereo unspecified), the MIC80 against Cryptococcus neoformans is 0.25 µg/mL (≈ 0.597 µM); against Aspergillus fumigatus, above 64 µg/mL; against Nannizzia gypsea it was 0.0625 µg/mL (≈ 0.149 µM); against Candida parapsilosis, 0.25 µg/mL (≈ 0.597 µM); in the experiment on Candida albicans it was 0.0156 µg/mL (≈ 0.0372 µM); in the experiment with Candida tropicalis, 0.0625 µg/mL (≈ 0.149 µM). For the same molecule, the MIC80 in the experiment on Trichophyton rubrum was found to be 1 µg/mL (≈ 2.39 µM); against Pichia kudriavzevii, 0.0625 µg/mL (≈ 0.149 µM).

The values are drawn from ChEMBL document CHEMBL1158372, “Design, synthesis, and biological evaluation of novel triazole derivatives as inhibitors of cytochrome P450 14alpha-demethylase” (2009).
